Data on 37 sequences can be found in the array DNA melting data of Ke et al. (doi:10.1101/2024.01.08.574731).

Data set [1] is described as follows: folding enthalpy; higher = less favourable; fluorescence melt of hairpins on a sequencing array, two-state fit. The conditions noted are these: sodium 0.088 M. A digest of the protocol: (§1)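 Bootstrapped two-state fits yielded melting temperature and folding enthalpy for library hairpins. Cy3 fluorescence, with annealed Cy3 and quencher oligos, was imaged on a sequenced MiSeq flow cell in 50 mM Na-HEPES pH 8.0, 25 mM NaCl in 2.5 °C steps up to 60 °C, and normalised to pre-quench Cy3 and to control constructs. Four replicates were combined by inverse variance, and fitted temperatures were raised by 9.35 °C to match UV melts.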

The nature of data set [2]: melting temperature; fluorescence melt of hairpins on a sequencing array, two-state fit, raised by 9.35 °C to match UV melts. The conditions noted are these: sodium 0.088 M. A digest of the protocol:
as §1

For GCACCGCGAAAGCTTTGC (((..((....))..))), the folding enthalpy in data set [1] is -12 kcal/mol. Moreover, the Tm in data set [2] was 36.2 °C.
Regarding GCACCGGGAAACCAGCGC ((.(.((....)).).)), the folding enthalpy in data set [1] was -20.7 kcal/mol. The Tm in data set [2] was 37.4 °C.
For GCACCTACGAAAGTATGC (((..(((....)))))) the same measures were -13.5 kcal/mol and 27.3 °C.
GCACCTCGAAAGAGTTGC (((.(((....))).))): in data set [1], the folding enthalpy was -28.1 kcal/mol. For the same sequence, in data set [2], the Tm came out at 48.6 °C.
Take GCACCTGGAAACGGGTGC (((((.(....).))))): in data set [1], the folding enthalpy is -48 kcal/mol. The Tm in data set [2] was found to be 60.9 °C.
For GCACGAACGAAAGTTTGC (((..(((....)))))) the same measures were -17.1 kcal/mol and 33.5 °C.
GCACGACGAAAGTCCTGC (((.(((....))).))): the folding enthalpy in data set [1] was -26.8 kcal/mol. For the same sequence, the Tm in data set [2] amounted to 45.6 °C.
GCACGAGGAAACCCGTGC (((((.(....).))))): the folding enthalpy in data set [1] is -45.2 kcal/mol. Further, in data set [2], the Tm was found to be 58.2 °C.
For the sequence GCACGAGGAAACTCACGC ((..(((....)))..)), the folding enthalpy in data set [1] was -22.7 kcal/mol. In addition, in data set [2], the Tm was determined as 31.7 °C.
Regarding GCACGAGGAAACTCGCGC ((.((((....)))).)), the folding enthalpy in data set [1] was -43.5 kcal/mol. In addition, the Tm in data set [2] came to 54.5 °C.
For GCACGCCGAAAGGCATGC (((.(((....))).))) the same measures were -28 kcal/mol and 60.5 °C.
As for GCACGCCGAAAGGCCTGC (((.(((....))).))), in data set [1], the folding enthalpy was -23.2 kcal/mol. Also, in data set [2], the Tm stood at 48.8 °C.
For GCACGCGAAAGCGCCTGC ((((((....)))..))) the same measures were -9.69 kcal/mol and 37.1 °C.
The matching figures for GCACGCGAAAGCGCTGC ((((((....))).))): -18.4 kcal/mol and 62.4 °C.
For GCACGCGGAAACACGCGC ((.((.(....).)).)) the same measures were -11.2 kcal/mol and 40.1 °C.
GCACGCGGAAACGCACGC ((..(((....)))..)): the folding enthalpy in data set [1] is -18.1 kcal/mol. The Tm in data set [2] came out at 47.2 °C.
The matching figures for GCACGGCGAAAGCGGAGC ((.(.((....)).).)): -17.7 kcal/mol and 44.7 °C.
The matching figures for GCACGGCGAAAGCTCTGC (((..((....))..))): -21.1 kcal/mol and 37.4 °C.
For the sequence GCACGGCGAAAGCTGCGC ((.(.((....)).).)), the folding enthalpy in data set [1] was -20.8 kcal/mol. Moreover, in data set [2], the Tm worked out at 61 °C.
The matching figures for GCACGGCGAAAGCTTTGC (((..((....))..))): -22.6 kcal/mol and 38.3 °C.
For the sequence GCACGGGGAAACCTGTGC ((((.((....)).)))), the folding enthalpy in data set [1] was -37.7 kcal/mol. Moreover, in data set [2], the Tm was 58.6 °C.
Take GCACGTACGAAAGTATGC (((..(((....)))))): the folding enthalpy in data set [1] is -16 kcal/mol. In addition, the Tm in data set [2] was determined as 31.3 °C.
For GCACGTCCGAAAGGATGC (((..(((....)))))), in data set [1], the folding enthalpy is -11.9 kcal/mol. Further, the Tm in data set [2] worked out at 36.8 °C.
The matching figures for GCACGTCGAAAGACCTGC (((.(((....))).))): -28.1 kcal/mol and 45.2 °C.
With GCACGTGGAAACGTGTGC ((((..(....)..)))), the folding enthalpy in data set [1] was -24.8 kcal/mol. Further, the Tm in data set [2] was 58.5 °C.
The matching figures for GCACTACCGAAAGGTTGC (((..(((....)))))): -15.9 kcal/mol and 39.6 °C.
For GCACTAGGAAACTAGTGC (((((((....))))))) the same measures were -36.2 kcal/mol and 62.8 °C.
For GCACTCCGAAAGGATGC (((.(((....)))))), in data set [1], the folding enthalpy is -29.4 kcal/mol. In addition, the Tm in data set [2] amounted to 51.7 °C.
With GCACTCGGAAACGAACGC ((..(((....)))..)), in data set [1], the folding enthalpy is -13.9 kcal/mol. For the same sequence, the Tm in data set [2] came out at 27.8 °C.
In the case of GCACTCGGAAACGAATGC (((.(((....))).))), the folding enthalpy in data set [1] was -33.5 kcal/mol. Besides, the Tm in data set [2] turned out to be 45.1 °C.
For the sequence GCACTCGGAAACGAGTAC (.(((((....))))).), in data set [1], the folding enthalpy was -13.6 kcal/mol. Moreover, in data set [2], the Tm was 44.1 °C.
The matching figures for GCACTGAAAAGTGC (((((....))))): -35.1 kcal/mol and 61 °C.
As for GCACTGCGAAAGCAATGC (((.(((....))).))), the folding enthalpy in data set [1] was -40.9 kcal/mol. The Tm in data set [2] is 51.5 °C.
Turning to GCACTGCGAAAGCACCGC ((..(((....)))..)), in data set [1], the folding enthalpy was -9.03 kcal/mol. In data set [2], the Tm came out at 29.5 °C.
For the sequence GCACTGCGAAAGCATCGC ((..(((....)))..)), in data set [1], the folding enthalpy was -12.8 kcal/mol. Moreover, the Tm in data set [2] was 39.5 °C.
For GCACTGCGAAAGCATTGC (((.(((....))).))) the same measures were -42.6 kcal/mol and 52.5 °C.
The matching figures for GCACTGCGAAAGCCGAGC ((.(.((....)).).)): -20.2 kcal/mol and 38.8 °C.
